Assay outcomes as filed in PubChem.
Shown are actives, neighbours in structure and some others; about 2.7% of the full set was active somewhere.
ASAP1 inh: inhibitors of human ASAP1 ArfGAP activity, primary screen, biochemical, fluorescence polarization; actives 0.19% (n = 360,000); ASAP1-stimulated ARF1 GTP hydrolysis, GDP FP detection; inhibition, % at 16.5 µM; AID 624377, 2012; Arf-GAP with SH3 domain, ANK repeat and PH domain-containing protein 1 (Homo sapiens), …; in the data active = inhibition above about 25%;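 note: 0% = vehicle with enzyme and substrate and 100% = no enzyme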
ARFGAP1 inhibitor: inhibitors of rat ARFGAP1 GAP activity, primary screen, biochemical, fluorescence polarization, GDP tracer; ADP-ribosylation factor GTPase-activating protein 1 (Rattus norvegicus), Q62848; Arfgap1-stimulated ARF1 GTP hydrolysis, GDP FP detection; inhibition, % at 16.5 µM; actives 0.26% (n = 360,000); AID 651572, 2012;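 active = inhibition above a per-plate limit, mean inhibition of low control wells plus 3 SD, cut at about 25% in these data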;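 note: 0% = DMSO wells with enzyme and 100% = wells lacking Arfgap1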
Target sequence (Q62848 1-136 limits assumed): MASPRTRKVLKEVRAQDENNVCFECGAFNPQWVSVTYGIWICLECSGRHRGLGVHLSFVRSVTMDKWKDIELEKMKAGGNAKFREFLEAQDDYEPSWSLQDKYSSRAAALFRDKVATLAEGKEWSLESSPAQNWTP
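System: truncated rat Arfgap1 GAP domain / Benchmarks: high control wells lacking Arfgap1, low control full reaction with DMSO / Times: compound-enzyme preincubation 20 min, reaction 120 min, detection 60 min, 25 °C / Repeats: one replicate per compound / Also added: human ARF1(Δ1-17)-GTP substrate / Measured by: Tracer-displacement fluorescence polarization with EDTA stop, 620/688 nm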
PAFAH1B3 FP inh: PAFAH1B3 enzyme inhibitors, primary screen, biochemical, fluorescence polarization, human. Platelet-activating factor acetylhydrolase IB subunit alpha1 (Homo sapiens), Q15102. recombinant PAFAH1B3, FP-rhodamine probe. inhibition, % at 3.39 µM. actives 0.28% (n = 340,000);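 active = inhibition above the screen-wide average of all tested compounds plus 3 SD, cut at about 25% in these data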;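 note: 0% = enzyme with DMSO only and 100% = wells lacking PAFAH1B3 protein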
Target sequence (Q15102 whole entry, looked up): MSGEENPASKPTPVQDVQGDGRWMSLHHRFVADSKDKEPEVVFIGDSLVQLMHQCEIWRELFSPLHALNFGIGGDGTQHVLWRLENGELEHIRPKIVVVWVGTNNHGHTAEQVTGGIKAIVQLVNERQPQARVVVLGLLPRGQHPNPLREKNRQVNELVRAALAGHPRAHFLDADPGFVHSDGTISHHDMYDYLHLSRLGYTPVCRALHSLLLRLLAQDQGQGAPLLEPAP
pPAFAH inh: pPAFAH enzyme inhibitors, primary screen, biochemical, fluorescence polarization, human | Platelet-activating factor acetylhydrolase (Homo sapiens), Q13093 | recombinant pPAFAH, FP-rhodamine probe fluorescence polarization | inhibition, % at 3.39 µM | actives 1.5% (n = 330,000);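 active = inhibition above the mean inhibition across the screen plus 3 SD, cut at about 25% in these data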;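 note: inhibitors block binding of the rhodamine activity-based probe so polarization drops; 0% = enzyme with DMSO and 100% = wells lacking pPAFAH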
PAFAH2 FP inh: PAFAH2 enzyme inhibitors, primary screen, biochemical, fluorescence polarization, human; recombinant PAFAH2, FP-rhodamine activity probe; actives 0.99% (n = 340,000); Platelet-activating factor acetylhydrolase 2, cytoplasmic (Homo sapiens), Q99487; inhibition, % at 3.39 µM;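 active = inhibition above the mean over all tested compounds plus 3 SD, cut at about 30% in these data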;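 note: inhibitors block probe labeling of enzyme so polarization drops; 0% = enzyme with DMSO and 100% = wells lacking PAFAH2 protein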
PAFAH1B2 FP inh: PAFAH1B2 enzyme inhibitors, primary screen, biochemical, fluorescence polarization, human; Platelet-activating factor acetylhydrolase IB subunit alpha2 (Homo sapiens), P68402; recombinant PAFAH1B2, FP-rhodamine activity probe; inhibition, % at 3.39 µM; actives 1.2% (n = 340,000); AID 492953, 2010;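 active = inhibition above the mean of all tested compounds plus 3 SD, cut at about 24% in these data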;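 note: 0% = enzyme with DMSO and 100% = wells lacking PAFAH1B2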
* = called active by the depositor; / = no result shown.

SMILES	ASAP1 inh	ARFGAP1 inhibitor	PAFAH1B3 FP inh	pPAFAH inh	PAFAH2 FP inh	PAFAH1B2 FP inh
CCOC(=O)c1c(-c2ccc(F)cc2)csc1NC(=O)C1CC=CCC1C(=O)O (stereo not given)	-9	4	5	-6	10	7
Cc1ccc(S(=O)(=O)Nc2ccc(NC(=O)c3ccc(F)cc3)cc2)cc1	2	7	6	30*	1	4
CC(OC(=O)C1CCN(c2ccc(C(F)(F)F)cn2)CC1)C(=O)c1ccccc1 (stereo not given)	-18	-7	-5	4	-2	6
COc1cccc2c1C(=O)c1c(O)c3c(c(O)c1C2=O)C[C@@](O)(C(C)=O)C[C@@H]3O[C@H]1C[C@H](N)[C@H](O)[C@H](C)O1	5	-1	37*	/	54*	51*
CC(C)(C)c1ccc(-n2ncc3c2CCCC3NC(=O)CCN2CCCCC2=O)cc1 (stereo not given)	-18	4	9	64*	26	2
CN(C)CCNC(=O)c1cccc(-c2cnc3c(NC=O)cc(-c4cccc(F)c4)cn23)c1	10	4	/	/	/	/
CC(/C=C/c1ccco1)=N\NC(=O)c1cc(Cl)ccc1O	-1	2	10	32*	17	10
O=C(c1ccccc1)n1nc(-c2ccccc2)nc1NCc1ccco1	16	7	10	3	9	3
CC(C)C(C(=O)NCC1CCCO1)N(Cc1ccco1)C(=O)CNS(=O)(=O)c1ccc(F)cc1 (stereo not given)	11	2	7	34*	22	2
O=C(CCC(=O)N1CCN(S(=O)(=O)c2ccc(Cl)cc2)CC1)NC1CCCc2ccccc21 (stereo not given)	13	1	-2	3	3	26*
O=C1C(Nc2cccc(O)c2)=C(N2CCCCC2)C(=O)c2ccccc21	16	13	66*	17	60*	25*
O=C(Nc1cccc(NC(=O)c2ccc(Br)o2)n1)c1ccc(Br)o1	-6	1	-5	3	2	-2
Cc1nc(C)c(C(=O)OCC(=O)Nc2ccccc2)s1	1	12	13	26*	95*	-1
N#C/C(=N\Nc1ccc(S(=O)(=O)N2CCOCC2)cc1)C(N)=S	1	2	4	6	1	6
c1ccc(-c2cc(-c3ccc(N4CCOCC4)cc3)nc3ccccc23)cc1	-13	-1	9	30*	2	-1
Cc1nc2nc(C)c(C)nc2nc1C	-3	0	/	/	/	/
CCN1/C(=C/C=C/C=C/C=C/c2sc3ccccc3[n+]2CC)Sc2ccccc21	-2	32*	-29	2	-25	-15
O=C1C=CC2=C3c4cc(O)c(O)cc4CC3(O)COC2=C1O (stereo not given)	-1	11	36*	/	85*	19
CCC(=O)Nn1cnc2c(c1=O)C1(CCCCC1)Cc1ccccc1-2	4	9	4	-2	-4	33*
CC(=O)NNC(=O)CCC(=O)Nc1ccccc1	7	-6	10	1	-2	-5
COC(=O)c1ccc(NC(=O)C2CCN(C(=O)c3cc(OC)c(OC)c(OC)c3)CC2)cc1	-15	-9	4	1	-4	3
Nc1ccn([C@@H]2O[C@H](C(=O)N3CCN(CCO)CC3)[C@@H](O)[C@H]2O)c(=O)n1	10	23	/	/	/	/
O=C(NCc1ccccc1)[C@@H]1CCCN1C(=O)[C@H]1CCCN1C(=O)N1CCCCC1	6	9	/	/	/	/
O=C(NC(=S)NCCc1ccccn1)c1ccco1	15	8	6	-1	5	2
O=C1c2cccc3c(O)ccc(c23)C(=O)N1c1ccc(Cl)cc1	6	-4	27*	28*	42*	17
Cc1cc[n+](C2=C([O-])c3ccccc3C(=O)/C2=N\S(=O)(=O)c2cccs2)cc1C	-6	-6	-4	1	-7	-4
CCN(Cc1cc(OC)c(OC)c(OC)c1)S(=O)(=O)c1ccccc1Br	23	12	/	/	/	/
O=[N+]([O-])c1cc(C2Nc3cccc4cccc(c34)N2)ccc1Cl	-7	14	13	0	8	37*
O=C(COC(=O)c1cccs1)Nc1ccc(S(=O)(=O)N2CCOCC2)cc1	5	-15	9	0	-6	11
